Experiment: Toxicity liver stage against HepG2, at 10uM
Type: cell-based
Parameters: test concentration 10 uM, cell line HepG2-A16-CD81EGFP
Details: human, HepG2-A16-CD81EGFP cells; read-out: INHIBITION
Procedure, shortened: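 Uninfected HepG2-A16-CD81EGFP cells, 3 × 10^3 per well, 1536-well, plated on prespotted compound at 10 μM final, parasite-free screening media added to match infected plates; puromycin 10 μM positive, DMSO 0.5% negative; run in parallel with 48 h PbLuc assay at 37 °C, 5% CO2; viability by CellTiter-Glo luminescence, normalized to controls.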

Structure (SMILES)	cytotoxicity at 10 µM [%]
c1ccc(OC2COC3(CCN(CC4CC4)CC3)C2)nc1 (stereo unspecified)	-75.2
CCn1c(C)nnc1SCCn1cc(-c2nccs2)nn1	2.91
CN1CCN(C(=O)c2ccnc(N3CCOC(C(F)(F)F)C3)c2)CC1 (stereo unspecified)	-11.4
CC1CN(C)CCN1Cc1cccc(C(=O)NCc2ccco2)c1 (stereo unspecified)	3.33
CCc1nnsc1C(=O)N(C)Cc1ccco1	-45
CNC(=O)C1CN(C(=O)COc2ccccc2)Cc2cn(C)nc21 (stereo unspecified)	-10.4
COCCN1CCC2(CCN(c3ncccn3)CC2)C1=O	3.47
COc1cc(OC)c2c(=O)oc(CC(O)CC(C)=O)cc2c1 (stereo unspecified)	5.73
Cc1noc2ncnc(N(C)Cc3ccco3)c12	2.57
COC(=O)[C@H]1C[C@@H](O)CCN1S(=O)(=O)c1cc(C)c(Cl)cc1C	-0.566
CCOc1cccc(NS(=O)(=O)c2cc(C(=O)O)cs2)c1	-4.41
COC(=O)c1ccc(N2CCN(C(=O)c3cccnc3)C(C)C2)cc1 (stereo unspecified)	4.54
CCCOC1CCCN(Cc2nc(-c3cccs3)oc2C)C1 (stereo unspecified)	-53.1
Cc1nc(CN2CC3(CCN(c4nccs4)C3)CC2=O)cs1 (stereo unspecified)	-0.646
CN(C)c1cc(C(=O)NC2(c3cccc(F)c3)CCOCC2)ccn1	-1.31
COCCNC(=O)C(C)n1nc(-c2ccc(C)o2)cc(N)c1=O (stereo unspecified)	1.26
Cc1cccc(-c2nc(C)nn2CC(=O)NC(C)C2CC2)c1 (stereo unspecified)	-0.502
O=C(c1cnccn1)N1CCCC2(CCN(Cc3ccsc3)C2)C1 (stereo unspecified)	-2.27
Nc1nccc(C2CCCN(CC3CC3)C2)n1 (stereo unspecified)	0.631
Cc1cn[nH]c1C1COCCN1Cc1cscn1 (stereo unspecified)	2.67
CC(CNC(=O)N1CCN(Cc2ccon2)CC1)N(C)C1CC1 (stereo unspecified)	-6.74
OCC1(Cc2ccc(F)cc2F)CCCN(Cc2ccncc2)C1 (stereo unspecified)	-3.44
COCCN1CC(C(=O)N(CCN(C)C)Cc2ccc(C)s2)CC1=O (stereo unspecified)	1.98

Structure (SMILES)	cytotoxicity at 10 µM [%]
CCS(=O)(=O)N1CCC(Oc2ccc(C#N)cc2)CC1	16.8
CCCSc1ccccc1NC(=O)N1CCN(C(=O)c2ccc[nH]2)CC1	3.99
Cc1cc(C(=O)N2CCOC(c3nc(C(C)C)n[nH]3)C2)c(C)s1 (stereo unspecified)	-5.72
COc1c(C2CCCN2C(=O)c2ccc(N(C)C)nn2)c(C)nn1C (stereo unspecified)	-13.7
CCc1nc(CN2CCc3c(ncn3C3CC3)C2)cs1	-1.59
O=C(CN1CCc2cncnc2C1)N1CCc2sccc2C1	11.9
Cn1cc(CN2CCCC3(COCCN(c4cccnc4)C3)C2)cn1 (stereo unspecified)	-75.6
CC(C)OCCOCc1cccc(NC(=O)NCc2ccccn2)c1	-2.35
Cc1cnc(CN2CCC(N(C)Cc3nnc(C)n3C)C2)cn1 (stereo unspecified)	-10.7
CC(C)(C)n1cc(CNC2CCN(C(=O)c3ccoc3)CC2)cn1	6.35
CN(C)C(=O)COC[C@]12COC[C@H]1CN(CCc1ccccc1)C2	-1.69
CC(C)c1nc(CN(CC(N)=O)C(C)C)cs1	-14.4
CCC(C(=O)N(Cc1ccccn1)C1CCCCC1)n1cccn1 (stereo unspecified)	-45.3
COc1ccc(NC(=O)C(c2cccc(F)c2)N2CCOCC2)cc1 (stereo unspecified)	2.42
O=C(Nc1ccccc1Cn1cccn1)N1CCCC(N2CCCC2)C1 (stereo unspecified)	5.6
Cc1ccccc1CC(=O)N1CCN(C2CCOC2=O)CC1 (stereo unspecified)	-8.38
Cc1cc(C)n(CC(C)NCc2nncn2C2CCCCC2)n1 (stereo unspecified)	-3.26
CNc1snc(C)c1C(=O)N1CCC(Nc2ccc(C)nn2)CC1	-8.27
Cc1cc(C(=O)NS(=O)(=O)Cc2ccon2)c(C)n1C(C)C	-2.17
Cc1cccc2c1nc1n2[C@@H](CNC(=O)Cc2ccccc2)COC1	-5.12
Fc1ccc(-c2noc([C@@H]3Cc4nc[nH]c4CN3)n2)cc1	-5.9
CC(C)=CCC1(C(=O)O)CCCN(c2cc(N)ncn2)C1 (stereo unspecified)	10.1
Cc1ccccc1OCC1CCCN(C(=O)CN(C)C2CCNCC2)C1 (stereo unspecified)	-5.54

Structure (SMILES)	cytotoxicity at 10 µM [%]
O=C(c1ccc(F)cc1)N1CC[C@H]2[C@H]1CCN2CC1CCOCC1	-76.4
CCN(Cc1ccco1)C(=O)c1cc(OC)c2c(c1)OCCO2	-4.22
COc1c(C2CCCN2Cc2noc(C(C)C)n2)c(C)nn1C (stereo unspecified)	-8.93
CCn1nc2c(cc1=O)CN(CCOc1cccc(C#N)c1)CC2	4.67
Cc1cccc(NC(=O)[C@@H]2CCCN2Cc2ccccc2C#N)n1	-4.11
Cc1cc(C)c2nc(CN3CCC(N4CCOC4=O)CC3)cc(O)c2c1	-0.213
COc1cccc2c1OCC(NC(=O)NCCc1ccccn1)C2 (stereo unspecified)	5.69
CN(Cc1cccc2cccnc12)C1CCS(=O)(=O)C1 (stereo unspecified)	-0.237
Fc1cnc(N2CCO[C@H]3CN(CC4CCOC4)C[C@H]32)nc1 (stereo partly specified)	12.3
c1ccc(OCc2ccncc2)c(CNC2CCc3ncnn3C2)c1 (stereo unspecified)	-2.35
CC(C)c1cc(O)nc(C2CCCN2C(=O)C(C)(C)C)n1 (stereo unspecified)	-17.8
Cc1cc(C)n(Cc2ccc(C(=O)N3CCOCC3(C)C)cc2)n1	-9.23
COc1ccc(CN2CCN(CC3CC3)[C@@H]3CS(=O)(=O)C[C@@H]32)cc1O	-0.931
CCc1nc(C(=O)N2CCN(Cc3ccc(Cl)cc3)CC2)c[nH]1	-6.85
O=C(CN1CCC(c2cc(=O)n3c(n2)CCCCC3)C1)N1CCCCC1 (stereo unspecified)	-22.8
O=S1(=O)NC(c2ccnc(N3CCCCC3)n2)=Nc2ccccc21	18.3
CC(=O)NC(Cc1c[nH]c2cc(F)ccc12)C(=O)Nc1cnn(C)c1 (stereo unspecified)	13.9
c1cncc(CNc2cccc(OCCN3CCCCC3)c2)c1	-0.589
N#Cc1ccc(CNC(=O)NC2CCCN(c3ncccn3)C2)cc1 (stereo unspecified)	5.38
COC(=O)CCn1ccc(=O)c2cc(F)ccc21	0.409
Cc1nnc(CN2CCC(N(C)Cc3nnc(C4CC4)n3C)C2)o1 (stereo unspecified)	-5.36
Cn1cc(C[C@H]2[C@H](N3CCOCC3)CCN2C(=O)c2ccoc2)cn1	-81.5
CC(C)N(CC(N)=O)C(=O)CCC(=O)c1ccc(F)cc1F	0.529

Structure (SMILES)	cytotoxicity at 10 µM [%]
CCc1c(C(=O)NC2CCS(=O)(=O)C2)cnn1-c1ccc(F)cc1 (stereo unspecified)	-6.31
Cc1ccc(-c2noc(C3CCN3C(=O)c3cc[nH]n3)n2)s1 (stereo unspecified)	8.47
Cc1oc(-c2ccco2)nc1CN1CCc2cnc(C(C)C)nc2C1	0.0371
COc1ccccc1CC(C)CC(=O)NS(=O)(=O)C(C)C (stereo unspecified)	4.56
COc1ccc(C2CC(=O)Oc3cc(C)[nH]c(=O)c32)cc1 (stereo unspecified)	-3.16
Cc1[nH]ccc1C(=O)Nc1cccc(CN2CCC(CO)CC2)c1	-9.37
Cn1nnc2c1CCN(S(C)(=O)=O)C2COCC1CC1 (stereo unspecified)	-4.6
CCN(CC)S(=O)(=O)N1CCCC1c1nnc2n1CCN(C)CC2 (stereo unspecified)	0.45
CCn1cc(CN2CCC(NS(C)(=O)=O)CC2)cc1C#N	-4.18
CNC(=O)C1CCN(C(=O)NCCc2ccc(Cl)s2)CC1	-12.3
Cc1cccc(CN2CCC3(CCCN(Cc4cnn(C)c4)C3)C2)n1 (stereo unspecified)	-113
O=C(NCCOc1ccc2c(c1)OCO2)N1CCC1	-6.24
CNC(=O)C(NC(=O)c1ccn(C)c(=O)c1)c1ccccc1 (stereo unspecified)	4.73
CC(C)N(C)[C@@H]1CCN(c2ncccn2)[C@H]1Cc1ccncc1	-3.42
CC(C)C(NC(=O)c1ccccc1F)C(=O)N1CCC2(CC1)OCCO2 (stereo unspecified)	7.04
CN(Cc1ccncn1)C(=O)CCc1[nH]nc2c1CCCC2	3.11
CC(=O)Nn1ccc2c(nnc3c(-c4ccc(F)cc4)cnn32)c1=O	1.36
COCCN1CCC2(CC1)CN(C(=O)c1ccccc1)CCO2	1.61
COc1ccc(CC(=O)N2CCN(Cc3ccco3)C[C@H]2C)cc1OC	1.02
CCCc1nc(N2CCCN(c3ncccn3)CC2)c2cnn(C)c2n1	-1.18
Cc1cnn(CC(C)NCc2csc(-c3ccco3)n2)c1 (stereo unspecified)	3.44
O=C(Nc1cccc(CNCc2cccnc2)c1)C1CCCC1	-9.27
CN(C)CCN1CC(C(=O)N2CCC(c3cc(=O)[nH]cn3)CC2)CC1=O (stereo unspecified)	-2.34

Structure (SMILES)	cytotoxicity at 10 µM [%]
CC1c2ncc(Cn3cncn3)n2CCN1C(=O)N(C)C (stereo unspecified)	0.267
CN(C)C(=O)c1n[nH]c2c1CN(Cc1nccs1)CC2	-150
CCOCC(O)CN1CCN(C(=O)c2cccc(OC)c2)CC1 (stereo unspecified)	-0.874
NC(=O)C1(CNCc2csc(-c3cccs3)n2)CCOCC1	-19.3
c1cnc(-c2noc(C3CN(Cc4ccc5c(c4)CCO5)C3)n2)cn1	1.35
CN(Cc1ccccc1NCc1cccnc1)C(=O)c1cccs1	0.205
C1CCCN(C2CCCN(Cc3noc(C4CC4)n3)C2)CC1 (stereo unspecified)	-8.84
Cc1cc(C(=O)N2CCN[C@H](C)C2)c2ccc(F)cc2n1	13.7
Cc1ccc(-c2cnnc(N3CCCC3c3nccs3)n2)o1 (stereo unspecified)	3.04
Cc1cc(F)cc(S(=O)(=O)Nc2noc(C)n2)c1	3.11
NCc1cn(-c2ccccc2C(=O)NCc2ccccc2Cl)cn1	-9.94
CC(CS(C)(=O)=O)N(C(=O)Nc1cc(F)ccc1Cl)C1CC1 (stereo unspecified)	-4.15
CNS(=O)(=O)c1cccc(S(=O)(=O)Nc2ncc(C)s2)c1	-4.79
O=C(CNC(=O)C1(c2ccc(F)cc2F)CCC1)Nc1ccccn1	-16.5
Cc1cnc(N2C(=O)CSC2c2cccs2)s1 (stereo unspecified)	0.847
Cc1cccc(CN2C[C@@H]3CN(C(=O)c4ccco4)C[C@@H]3C2=O)n1	-0.42
OCc1ccc(-c2nccn2CCC2=CCCCC2)o1	4.19
CC(C)c1nc(C2CCCN(C(=O)c3ccc4c(c3)OCO4)C2)no1 (stereo unspecified)	-14.1
Cc1cnn(CC2CN(CCc3ccccn3)CCO2)c1 (stereo unspecified)	-4.98

Reference: ChEMBL document CHEMBL4513216, “Probing the Open Global Health Chemical Diversity Library for Multistage-Active Starting Points for Next-Generation Antimalarials” (ACS Infect Dis, 2020)
